# From PubChem BioAssay
# Arr AP2 block: human beta-arrestin and AP2 interaction inhibition; FITC-arrestin peptide / GST-AP2 beads, flow cytometry; AP2 beta2 appendage carries R879A mutation; inhibition, % at 10 µM; hit rate 0.31% among 340,000; AID 504490;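 active = inhibition above a set limit, near 3 SD of compounds lacking own fluorescence, cut at about 54% in these data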;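 note: plate controls were DMSO wells for no effect and 5 µM unlabelled arrestin peptide for full effect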
#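 System: GST-AP2 R879A bound to glutathione beads, E. coli-expressed. Also added: 50 nM FITC-arrestin peptide. Schedule: compound with beads 12 min RT, then probe 1 h RT. Signal: bead flow cytometry, FITC channel. Read-out basis: percent response.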
# PAX8 inh HTS: lowers PAX8-driven luciferase in RMG-I cells; RMG-I TPO-luciferase reporter, SteadyGlo, 24 h; inhibition, % at 12.6 µM; hit rate 1.2% among 360,000; AID 652154;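 active = mean replicate inhibition at least 60% with every replicate also reaching 60%; inconclusive = only one of the two criteria is met; inactive = mean below 60% and not all replicates reaching 60%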;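 note: luciferase light reporting Pax8 driven TPO promoter activity; plate controls were median of neutral control wells for no effect and mitoxantrone controls for full effect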
# Rtt109 HAT inh: inhibitors of Candida albicans Rtt109/Vps75 histone acetyltransferase | Q5AAJ8 | purified Rtt109/Vps75, ThioGlo CoA-SH fluorescence, 4 h | inhibition, % at 34.9 µM | hit rate 0.16% among 330,000 | AID 540336;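 active = inhibition of at least 50% in every replicate; inconclusive = best replicate reaches 50% inhibition but some replicates fall short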
# Target sequence (Q5AAJ8 whole entry, looked up): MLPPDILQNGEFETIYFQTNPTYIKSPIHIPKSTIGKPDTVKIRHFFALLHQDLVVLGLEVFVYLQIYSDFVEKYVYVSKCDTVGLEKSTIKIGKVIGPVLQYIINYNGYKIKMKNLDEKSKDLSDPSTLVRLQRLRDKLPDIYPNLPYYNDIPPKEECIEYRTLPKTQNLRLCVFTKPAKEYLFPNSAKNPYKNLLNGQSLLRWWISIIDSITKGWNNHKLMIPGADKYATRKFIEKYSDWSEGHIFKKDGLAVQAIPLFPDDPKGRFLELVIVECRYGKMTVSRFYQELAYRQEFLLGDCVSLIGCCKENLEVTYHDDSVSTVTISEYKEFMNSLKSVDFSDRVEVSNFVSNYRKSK
# Env fusion inh: blocks HIV Env-driven cell-cell fusion | HeLa-JRFL Env/CEM21 cell fusion, luciferase | inhibition, % at 12.3 µM | hit rate 1.1% among 360,000;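 active = mean replicate inhibition score of at least 50 and every replicate individually at or above 50; inconclusive = only one of the two criteria met; inactive = mean below 50 and not all replicates reaching 50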;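 note: 0% = plate neutral controls and 100% = maraviroc near 300 nM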
# PfHsp90 yeast 2: growth inhibition of yeast expressing Plasmodium Hsp90. hit rate 0.32% among 310,000. S. cerevisiae expressing PfHsp90, BacTiter-Glo ATP, 48 h; yeast lacking PDR1 and PDR3 efflux regulators. inhibition, % at 9.4 µM;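 active = every replicate shows inhibition above about 80%, whatever the replicate mean, limit read from the data; inconclusive = mean inhibition reaches the set limit but some replicate falls short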;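 note: 0% = DMSO neutral controls and 100% = 20 µM radicicol positive controls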
# N-glyco inh: blocks N-linked glycosylation in D54 reporter cells; D54 ERlucT glycosylation luciferase reporter, 24 h; percent of 100 nM tunicamycin response; reporter increase, % at 12.5 µM; hit rate 0.23% among 360,000; AID 588692;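 active = mean luciferase reporter signal, scaled so untreated is 0 and the glycosylation-blocking control 100, at or above a set limit in every replicate; inconclusive = mean reaches the limit but not every replicate does; inactive = mean below the limit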;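 note: luciferase carries N-glycosylation sites so blocking glycosylation raises the light; 0% = median of neutral control wells and 100% = median of 100 nM tunicamycin wells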
# An asterisk follows results filed as active; ? = inconclusive; · = no result given; [ ] = remark or other dose. The list is not random: actives were taken first. Their share in the collection is about 2.3%.
SMILES,Arr AP2 block,PAX8 inh HTS,Rtt109 HAT inh,Env fusion inh,PfHsp90 yeast 2,N-glyco inh
COc1ccccc1NC(=O)N(C)C[C@H]1Oc2ncc(Br)cc2C(=O)N([C@H](C)CO)C[C@@H]1C,·,·,·,1[16.7 µM],·,·
C[C@@H]1CCCCO[C@@H](CN(C)CC2CCCCC2)[C@H](C)CN([C@H](C)CO)C(=O)c2cc(NC(=O)Nc3ccc(F)cc3)ccc2O1,·,-3,·,75*[16.7 µM],·,·
Cc1nn(C)c2ncc(C(=O)c3ccccc3O)cc12,16,13,8,7,-6,-4
CCC(=O)N(C)C[C@H]1Oc2cc(-c3ccccc3)ccc2S(=O)(=O)N([C@@H](C)CO)C[C@H]1C,·,·,·,-8[16.7 µM],·,·
CCN(CCCn1c(SCC#N)nc2ccccc2c1=O)c1ccccc1,4,·,-10,62*,8,-5
Cn1c(=O)[nH]c(=O)c2c1nc(SCC(N)=O)n2Cc1cccc(Br)c1,6,-6,0,13,-26,27*
Cc1cc(C)c2nc(Nc3nc(CSc4nc5ccccc5[nH]4)cc(=O)[nH]3)nc(C)c2c1,-2,28,7,83*,9,0
O=c1oc2cc(OCc3c(F)cccc3Cl)ccc2cc1-c1ccccn1,10,·,-14,·,13,-4
COc1ccc(/C=N/Nc2ccc(C(=O)O)cc2)cc1OC,-2,-60,1,-10,10,-14
CN(CC(=O)Nc1ccc(OC(F)(F)F)cc1)C(=O)Cc1c(Cl)cccc1Cl,9,19,3,10,4,-2
O=C1CC(c2ccccc2)CC(O)=C1C=Nc1ccccc1Cl (centres undefined),-3,-7,-6,-26,-17,1
COc1ccc(-c2ccc3c(c2)[C@H]2[C@H](CCN2C(=O)C2CCCCC2)[C@H](CO)N3C)cc1,·,23,·,·,·,·
Cc1ccc(S(=O)(=O)Nc2ccc3c(c2)C(=O)N([C@@H](C)CO)C[C@@H](C)[C@@H](CN(C)Cc2ccccc2)O3)cc1,·,16,·,-37[16.7 µM],·,·
CCCOc1ccc2cc(-c3ccccn3)c(=O)oc2c1,9,74*,-2,3,18,-21
C[C@H]1CCCCO[C@H](CN(C)C(=O)CCC(F)(F)F)[C@@H](C)CN([C@@H](C)CO)C(=O)c2cc(NC(=O)CCC(F)(F)F)ccc2O1,·,-4,·,12[16.7 µM],·,·
CN1C(=O)c2cc(NC(=O)c3cccs3)ccc2OC[C@@H]2O[C@@H](CC(=O)NCC(F)(F)F)CC[C@@H]21,·,0,·,-11[16.7 µM],·,·
NC(=O)[C@@H]1CC2(CC(c3cccc(NC(=O)CC(c4ccccc4)c4ccccc4)c3)=NO2)CN1C(=O)COc1ccc(Cl)cc1 (some centres undefined),21,77*,-4,1,-4,-9
C[C@H](CO)N1C[C@H](C)[C@@H](CN(C)Cc2ccc(Cl)c(Cl)c2)OCCCC[C@H](C)Oc2ccc(NC(=O)NC3CCCCC3)cc2C1=O,·,1,·,45[16.7 µM],·,·
CCN(CC(O)Cn1c2ccccc2c2ccccc21)S(=O)(=O)c1ccc(C)cc1 (centres undefined),-3,3,-2,56*,-27,-6
NNC(=O)c1[nH]c2ccc(Br)cc2c1-c1ccccc1,31,-10,1,-25,3,3
CCCNC(=O)Nc1ccc2c(c1)OC[C@H](C)N(Cc1ccncc1)C[C@@H](C)[C@@H](OC)CN(C)C2=O,·,19,·,·,·,·
O=C(Nc1nc(-c2ccccn2)cs1)c1cc2ccccc2o1,-1,24,·,23,105*,-5
CC(=O)N(C)C[C@@H]1Oc2ncc(-c3ccc(C#N)cc3)cc2C(=O)N([C@@H](C)CO)C[C@@H]1C,·,·,·,1[16.7 µM],·,·
CCOc1ccc(Cc2noc3c2C(=O)CCC3)cc1OCC,-44,10,0,-2,·,2
C[C@@H]1CN([C@@H](C)CO)C(=O)Cc2cc(NS(=O)(=O)c3ccc(F)cc3)ccc2O[C@H]1CN(C)S(=O)(=O)c1ccccc1,·,·,·,2[16.7 µM],·,·
SMILES,Arr AP2 block,PAX8 inh HTS,Rtt109 HAT inh,Env fusion inh,PfHsp90 yeast 2,N-glyco inh
CCN1CCN(C(=O)c2cc3c(=O)n(C)c4ccccc4c3n2C)CC1,-3,7,27,-47,-11,-1
COc1ccc(/C=N/NC(=O)COc2ccccc2-c2ccccc2)cc1,-8,74*,6,-204,7,13
C[C@@H]1CN([C@H](C)CO)C(=O)c2cc(NC(=O)Nc3ccc4c(c3)OCO4)ccc2O[C@@H](C)CCCCO[C@H]1CN(C)Cc1ccc(C(F)(F)F)cc1,·,85*,·,49[16.7 µM],·,·
Cc1cc(CN(C)C(=O)c2cc(COc3ccc4ncccc4c3)on2)on1,2,91*,-1,-15,-1,-1
COc1ccc(OC)c(NC(=O)C(C)OC(=O)c2cc3ccccc3[nH]2)c1 (centres undefined),33,44,1,58*,-5,-4
CO[C@@H]1CC[C@H]2CCN(C)C(=O)C[C@@H](c3ccccc3)CN(C)C(=O)c3cccc(C#N)c3OC[C@H]1O2,·,24,·,5[16.7 µM],·,·
C[C@H](CO)N1C[C@H](C)[C@@H](CN(C)C(=O)Nc2ccc(C(F)(F)F)cc2)Oc2ccc(NC(=O)C3CC3)cc2CC1=O,·,-13,·,7[16.7 µM],·,·
C[C@H](CO)N1C[C@H](C)[C@@H](CN(C)C(=O)Nc2ccc(C(F)(F)F)cc2)OCCCC[C@H](C)Oc2ccc(NC(=O)Nc3ccccc3)cc2C1=O,·,15,·,3[16.7 µM],·,·
C=C1C(=O)OC2C1CCC(C)C1C=CC(=O)C12C (centres undefined),24,75*,-6,·,13,21
COc1cccc(-c2sc3ccc(OC)cc3c2-c2ccc(OCCN(C)C)cc2)c1,22,68*,10,1,40,-11
COc1cccc(S(=O)(=O)N(C)C[C@H]2OCc3ccccc3-c3c(n(C)c4ccccc34)C(=O)N([C@H](C)CO)C[C@@H]2C)c1,·,66*,·,38[16.7 µM],·,·
O=C1NN=C2CCCCCCCCCCC12 (centres undefined),·,-1,·,58*,·,0
Oc1ccccc1CNc1cnc2ccccc2c1,-2,·,57*,·,-8,-2
O=C1c2ccccc2C(=O)c2c(NCCCN(CCO)CCO)cccc21,-6,-50,13,-47,33,116*
CCCC(=O)NC(c1ccc(Cl)cc1)c1ccc2cccnc2c1O (centres undefined),4,85*,15,-10,115*,-10
O=C(c1cc(COc2ccc3ncccc3c2)on1)N1CCCC(O)C1 (centres undefined),-5,1,0,23,·,-1
